Measured values as given in ChEMBL document CHEMBL1800050, “A new class of phenazines with activity against a chloroquine resistant Plasmodium falciparum strain and antimicrobial activity” (J Med Chem, 2011).
pIC50: −log10 of the molar value. Active and inactive are the calls of the source. No cut-off for these calls is given here.

What was measured:
Plasmodium falciparum [1] = experiment: Antimalarial activity against chloroquine-sensitive Plasmodium falciparum NF54 infected in human erythrocytes assessed as inhibition of parasite growth at 2.5 to 10 uM after 72 hrs by Geimsa staining based light microscopic analysis; assay type: functional, organism-based
Plasmodium falciparum [2] = experiment: Antimalarial activity against chloroquine-sensitive Plasmodium falciparum NF54 infected in human erythrocytes assessed as reduction of parasitemia level at 10 uM after 4 days by Geimsa staining based light microscopic analysis (reference value: 2.73 +/- 0.16%); assay type: functional; parameters: scale not given: the % may be the effect or the level left
Plasmodium falciparum [3] = experiment: Antimalarial activity against chloroquine-sensitive Plasmodium falciparum NF54 infected in human erythrocytes assessed as inhibition of parasite growth after 72 hrs by Geimsa staining based light microscopic analysis; assay type: functional, organism-based; settings: NF54, 72 h
Plasmodium falciparum [4] = experiment: Antimalarial activity against chloroquine-sensitive Plasmodium falciparum NF54 infected in human erythrocytes assessed as reduction of parasitemia level at 10 uM after 2 days by Geimsa staining based light microscopic analysis (reference value: 1.21 +/- 0.12%); assay type: functional; parameters: scale not given: the % may be the effect or the level left
Plasmodium falciparum [5] = experiment: Antimalarial activity against chloroquine-sensitive Plasmodium falciparum NF54 infected in human erythrocytes assessed as reduction of parasitemia level at 10 uM after 3 days by Geimsa staining based light microscopic analysis (reference value: 2.55 +/- 0.21%); assay type: functional; parameters: scale not given: the % may be the effect or the level left
Plasmodium falciparum [6] = experiment: Antimalarial activity against chloroquine-sensitive Plasmodium falciparum NF54 infected in human erythrocytes assessed as reduction of parasitemia level at 10 uM after 1 day by Geimsa staining based light microscopic analysis (reference value: 0.97 +/- 0.1%); assay type: functional; parameters: scale not given: the % may be the effect or the level left
Plasmodium falciparum [7] = experiment: Antimalarial activity against chloroquine-sensitive Plasmodium falciparum NF54 infected in human erythrocytes assessed as reduction of parasitemia level at 3 uM after 2 days by Geimsa staining based light microscopic analysis (reference value: 1.21 +/- 0.12%); assay type: functional; parameters: scale not given: the % may be the effect or the level left
Plasmodium falciparum [8] = experiment: Antimalarial activity against chloroquine-sensitive Plasmodium falciparum NF54 infected in human erythrocytes assessed as reduction of parasitemia level at 3 uM after 3 days by Geimsa staining based light microscopic analysis (reference value: 2.55 +/- 0.21%); assay type: functional; parameters: scale not given: the % may be the effect or the level left
Plasmodium falciparum [9] = experiment: Antimalarial activity against chloroquine-sensitive Plasmodium falciparum NF54 infected in human erythrocytes assessed as reduction of parasitemia level at 3 uM after 1 day by Geimsa staining based light microscopic analysis (reference value: 0.97 +/- 0.1%); assay type: functional; parameters: scale not given: the % may be the effect or the level left
Plasmodium falciparum [10] = experiment: Antimalarial activity against chloroquine-sensitive Plasmodium falciparum NF54 infected in human erythrocytes assessed as reduction of parasitemia level at 3 uM after 4 days by Geimsa staining based light microscopic analysis (reference value: 2.73 +/- 0.16%); assay type: functional; parameters: scale not given: the % may be the effect or the level left
Plasmodium falciparum [11] = experiment: Antimalarial activity against chloroquine-sensitive Plasmodium falciparum NF54 infected in human erythrocytes assessed as reduction of parasitemia level at 20 uM after 2 days by Geimsa staining based light microscopic analysis (reference value: 1.21 +/- 0.12%); assay type: functional; parameters: scale not given: the % may be the effect or the level left
Plasmodium berghei [12] = experiment: Antimalarial activity against […] Plasmodium berghei ANKA infected in C57BL/6 mouse assessed as protection against cerebral malaria at 100 mg/kg, ip administered 3 to 9 days post infection by Geimsa staining based microscopic analysis; assay type: functional, organism-based; parameters: dose 100 mg/kg
Procedure, shortened: (§1)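 Infected C57BL/6 mice were followed over time for blood parasitemia and for survival, with a chloroquine-treated group as reference. Death from cerebral malaria and later death from anemia were recorded separately.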

Plasmodium falciparum [13] = experiment: Antimalarial activity against chloroquine-sensitive Plasmodium falciparum NF54 infected in human erythrocytes assessed as reduction of parasitemia level at 20 uM after 3 days by Geimsa staining based light microscopic analysis (reference value: 2.55 +/- 0.21%); assay type: functional; parameters: scale not given: the % may be the effect or the level left
Plasmodium falciparum [14] = experiment: Antimalarial activity against chloroquine-sensitive Plasmodium falciparum NF54 infected in human erythrocytes assessed as reduction of parasitemia level at 20 uM after 4 days by Geimsa staining based light microscopic analysis (reference value: 2.73 +/- 0.16%); assay type: functional; parameters: scale not given: the % may be the effect or the level left
Plasmodium falciparum [15] = experiment: Antimalarial activity against chloroquine-sensitive Plasmodium falciparum NF54 infected in human erythrocytes assessed as reduction of parasitemia level at 20 uM after 1 day by Geimsa staining based light microscopic analysis (reference value: 0.97 +/- 0.1%); assay type: functional; parameters: scale not given: the % may be the effect or the level left
Plasmodium berghei [16] = experiment: Antimalarial activity against […] Plasmodium berghei ANKA infected in C57BL/6 mouse assessed as clearance of parasite from blood of mouse at 100 mg/kg, ip administered 3 to 9 days post infection by Geimsa staining based microscopic analysis; assay type: functional, organism-based; parameters: dose 100 mg/kg; procedure, shortened: as §1
Mus musculus [17] = experiment: Toxicity in […] Plasmodium berghei ANKA infected C57BL/6 mouse assessed as mortality with anemia at 100 mg/kg, ip administered 3 to 9 days post infection measured on day 10; assay type: organism-based; parameters: dose 100 mg/kg, route intraperitoneal; settings: in vivo; procedure, shortened: as §1
Plasmodium berghei [18] = experiment: Antimalarial activity against […] Plasmodium berghei ANKA infected in C57BL/6 mouse assessed as clearance of parasite from blood of mouse at 80 mg/kg, ip administered 3 to 9 days post infection by Geimsa staining based microscopic analysis; assay type: functional, organism-based; parameters: dose 80 mg/kg; procedure, shortened: as §1
Mus musculus [19] = experiment: Toxicity in […] Plasmodium berghei ANKA infected C57BL/6 mouse assessed as mortality with anemia at 80 mg/kg, ip administered 3 to 9 days post infection measured on day 10; assay type: organism-based; parameters: dose 80 mg/kg, route intraperitoneal; settings: in vivo; procedure, shortened: as §1
Plasmodium berghei [20] = experiment: Antimalarial activity against […] Plasmodium berghei ANKA infected in C57BL/6 mouse assessed as protection against cerebral malaria at 80 mg/kg, ip administered 3 to 9 days post infection by Geimsa staining based microscopic analysis; assay type: functional, organism-based; parameters: dose 80 mg/kg; procedure, shortened: as §1
Plasmodium berghei [21] = experiment: Antimalarial activity against […] Plasmodium berghei ANKA infected in C57BL/6 mouse assessed as clearance of parasite from blood of mouse at 150 mg/kg, ip administered 3 to 9 days post infection measured on day 5 to 7 by Geimsa staining based microscopic analysis; assay type: functional, organism-based; parameters: dose 150 mg/kg; procedure, shortened: as §1
Plasmodium falciparum [22] = experiment: Antimalarial activity against chloroquine-sensitive Plasmodium falciparum NF54 infected in human erythrocytes assessed as reduction of parasitemia level at 0.032 uM after 1 day by Geimsa staining based light microscopic analysis (reference value: 0.97 +/- 0.1%); assay type: functional; parameters: scale not given: the % may be the effect or the level left
Plasmodium falciparum [23] = experiment: Antimalarial activity against chloroquine-sensitive Plasmodium falciparum NF54 infected in human erythrocytes assessed as reduction of parasitemia level at 0.032 uM after 2 days by Geimsa staining based light microscopic analysis (reference value: 1.21 +/- 0.12%); assay type: functional; parameters: scale not given: the % may be the effect or the level left
Plasmodium berghei [24] = experiment: Antimalarial activity against […] Plasmodium berghei ANKA infected in C57BL/6 mouse assessed as clearance of parasite from blood of mouse at 25 mg/kg, ip administered 3 to 9 days post infection by Geimsa staining based microscopic analysis; assay type: functional, organism-based; parameters: dose 25 mg/kg; procedure, shortened: as §1
Plasmodium falciparum [25] = experiment: Antimalarial activity against chloroquine-sensitive Plasmodium falciparum NF54 infected in human erythrocytes assessed as reduction of parasitemia level at 0.032 uM after 4 days by Geimsa staining based light microscopic analysis (reference value: 2.73 +/- 0.16%); assay type: functional; parameters: scale not given: the % may be the effect or the level left
Plasmodium falciparum [26] = experiment: Antimalarial activity against chloroquine-sensitive Plasmodium falciparum NF54 infected in human erythrocytes assessed as reduction of parasitemia level at 0.032 uM after 3 days by Geimsa staining based light microscopic analysis (reference value: 2.55 +/- 0.21%); assay type: functional; parameters: scale not given: the % may be the effect or the level left

SMILES: Oc1c(-c2cc3nc4ncccc4nc3c3ccccc23)ccc2ccccc12
- inhibition (Plasmodium falciparum [1]): inactive

SMILES: Oc1ccc2ccccc2c1-c1cc2nc3c(O)nc(S)nc3nc2c2ccccc12
- inhibition (Plasmodium falciparum [1]): inactive

SMILES: O/N=C1/C=C(c2c(O)ccc3ccccc23)c2ccccc2/C1=N/O
- Activity (Plasmodium falciparum [2]): 0%
- pIC50 (Plasmodium falciparum [3]): 5.43
- Activity (Plasmodium falciparum [4]): 0.2%
- Activity (Plasmodium falciparum [5]): 0.04%
- Activity (Plasmodium falciparum [6]): 0.94%

SMILES: Oc1c(-c2cc3nc4ccccc4nc3c3ccccc23)ccc2ccccc12
- Activity (Plasmodium falciparum [7]): 0.11%
- Activity (Plasmodium falciparum [8]): 0.02%
- pIC50 (Plasmodium falciparum [3]): 6.06
- Activity (Plasmodium falciparum [9]): 0.27%
- Activity (Plasmodium falciparum [10]): 0%

SMILES: Oc1ccc2ccccc2c1-c1cc2nc3ncccc3nc2c2ccccc12
- Activity (Plasmodium falciparum [11]): 0%
- Activity (Plasmodium berghei [12]): Active
- Activity (Plasmodium falciparum [13]): 0%
- Activity (Plasmodium falciparum [14]): 0%
- Activity (Plasmodium falciparum [15]): 0.04%
- Activity (Plasmodium berghei [16]): inactive
- Activity (Mus musculus [17]): Toxic
- pIC50 (Plasmodium falciparum [3]): 5.28

SMILES: Nc1nnc2cc(-c3c(O)ccc4ccccc34)c3ccccc3c2n1
- inhibition (Plasmodium falciparum [1]): inactive

SMILES: Oc1c(-c2cc3nc4cc(Cl)c(Cl)cc4nc3c3ccccc23)ccc2ccccc12
- Activity (Plasmodium falciparum [7]): 0.15%
- Activity (Plasmodium falciparum [8]): 0%
- pIC50 (Plasmodium falciparum [3]): 6.29
- Activity (Plasmodium falciparum [9]): 0.17%
- Activity (Plasmodium falciparum [10]): 0%

SMILES: O=C(O)c1cnc2cc(-c3c(O)ccc4ccccc34)c3ccccc3c2n1
- inhibition (Plasmodium falciparum [1]): inactive

SMILES: Oc1ccc2ccccc2c1-c1cc2c(c3ccccc13)=NC1(CCCCC1)N=2
- inhibition (Plasmodium falciparum [1]): inactive

SMILES: O=C(O)c1cnc2cc(-c3ccc4ccccc4c3O)c3ccccc3c2n1
- inhibition (Plasmodium falciparum [1]): inactive

SMILES: Oc1ccc2ccccc2c1-c1cc2nc3ccccc3nc2c2ccccc12
- Activity (Plasmodium berghei [18]): inactive
- Activity (Plasmodium falciparum [11]): 0.07%
- Activity (Plasmodium falciparum [13]): 0.02%
- Activity (Plasmodium falciparum [14]): 0%
- Activity (Plasmodium falciparum [15]): 0.23%
- Activity (Mus musculus [19]): Toxic
- pIC50 (Plasmodium falciparum [3]): 5.39
- Activity (Plasmodium berghei [20]): Active

SMILES: Oc1ccc2ccccc2c1-c1cc2nc3cc(Cl)c(Cl)cc3nc2c2ccccc12
- Activity (Plasmodium falciparum [11]): 0.01%
- Activity (Plasmodium berghei [12]): Active
- Activity (Plasmodium falciparum [13]): 0%
- Activity (Plasmodium falciparum [14]): 0%
- Activity (Plasmodium falciparum [15]): 0.14%
- Activity (Plasmodium berghei [16]): inactive
- Activity (Mus musculus [17]): Toxic
- pIC50 (Plasmodium falciparum [3]): 5.30

SMILES: O=C1C=C(c2ccc3ccccc3c2O)c2ccccc2C1=O
- inhibition (Plasmodium falciparum [1]): inactive

SMILES: Oc1c(-c2cc3nc4c(O)nc(S)nc4nc3c3ccccc23)ccc2ccccc12
- inhibition (Plasmodium falciparum [1]): inactive

SMILES: Oc1ccc2cc(Br)ccc2c1-c1cc2nc3ccccc3nc2c2ccc(Br)cc12
- Activity (Plasmodium falciparum [2]): 0%
- Activity (Plasmodium berghei [21]): Active
- pIC50 (Plasmodium falciparum [3]): 6.19
- Activity (Plasmodium falciparum [4]): 0.01%
- Activity (Plasmodium falciparum [5]): 0%
- Activity (Plasmodium falciparum [6]): 0.14%

SMILES: CCN(CC)CCCC(C)Nc1ccnc2cc(Cl)ccc12 (stereo not drawn) [CHLOROQUINE]
- Activity (Plasmodium falciparum [22]): 0.06%
- Activity (Plasmodium falciparum [23]): 0%
- Activity (Plasmodium berghei [24]): inactive
- Activity (Plasmodium falciparum [25]): 0%
- Activity (Plasmodium falciparum [26]): 0%
